The test system of one test is Pseudomonas aeruginosa. Briefly: Antibacterial assay. Type of test: cell-based. Particulars: Gram-negative.
A further test deals with Staphylococcus aureus. Briefly: Antibacterial assay. Type of test: cell-based. The conditions noted are these: Gram-positive.
The next test has as its system Proteus vulgaris. Put plainly: Antibacterial assay. Type of test: cell-based. The conditions noted are these: Gram-negative.
The test system of the next test is Bacillus subtilis. Briefly: Antibacterial assay. Type of test: cell-based. The conditions noted are these: Gram-positive.
The next test deals with Escherichia coli. Briefly: Antibacterial assay. Type of test: cell-based. Particulars: Gram-negative.
The next test concerns HEKa cells. Briefly: Cell viability. Type of test: cell-based. Particulars: Homo sapiens, read-out: IC50 (mean ± SD; n = 3). The procedure, abridged: (§1)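 Cells were grown in medium with 10% FBS and penicillin/streptomycin 100 units/mL, humidified, at 37 °C and 5% CO2; HT-29 and HEKa were in RPMI-1640. About 2000 cells/well were seeded in 96-well plates. Cells were rinsed once with PBS and five times with distilled water.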

A further test concerns PC-3 cells. Put plainly: Cell viability. Type of test: cell-based. Particulars: Homo sapiens, PC-3, read-out: IC50 (mean ± SD; n = 3). The procedure, abridged: as §1
Test [1] deals with HT-29 cells. Put plainly: Cell viability. Type of test: cell-based. The conditions noted are these: Homo sapiens, HT-29, read-out: IC50 (mean ± SD; n = 3). The procedure, abridged:
as §1

Test [2] relates to HepG2 cells. Put plainly: Cell viability. Type of test: cell-based. The conditions noted are these: Homo sapiens, HepG2, read-out: IC50 (mean ± SD; n = 3). The procedure, abridged: as §1
Test [3] in a line: DPPH free radical scavenging assay. The conditions noted are these: t = 16 min. The gist of the method:
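Radical scavenging was read by absorbance. Percent inhibition = (Abs0 − AbsT)/Abs0 × 100, where Abs0 is the control at t = 0 and AbsT is the sample with DPPH at t = 16 min.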
Background: The DPPH test is a chemical assay of radical scavenging.

Test [4] deals with HT-29 cells. Put plainly: Cell cycle analysis. Type of test: cell-based, human. The conditions noted are these: HT-29, 48 h.
Test [5] has as its system HepG2 cells. Briefly: Cell cycle analysis. Type of test: cell-based, human. Particulars: HepG2, 48 h.
The next test relates to Aspergillus flavus. Briefly: Antifungal assay. Type of test: cell-based. The conditions noted are these: A. flavus. The procedure, abridged: (§2)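 Antifungal agar diffusion read as inhibition zone diameter in mm, with amphotericin B as positive control.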
A further test deals with C. tropicalis. Put plainly: Antifungal assay. Type of test: cell-based, Candida tropicals. The gist of the method: as §2
Another test has as its system Candida albicans. Put plainly: Antifungal assay. Type of test: cell-based. The conditions noted are these: C. albicans. The gist of the method: as §2
In a further test the test system is Aspergillus niger. Briefly: Antifungal assay. Type of test: cell-based. Particulars: A. niger. The procedure, abridged:
as §2

Values after ≈ are worked out from the molar mass of the structure shown.

`CC1(C)S[C@@H]2[C@H](NC(=O)[C@H](N)c3ccc(O)cc3)C(=O)N2[C@H]1C(=O)O` [Amoxicillin]: the Inhibition zone is reported as 39 ± 2.40 mm in the test with Pseudomonas aeruginosa; 20 ± 1.90 mm with Staphylococcus aureus; 30 ± 4.00 mm with Proteus vulgaris; 23 ± 6.40 mm in the test with Bacillus subtilis; 33 ± 2.90 mm in the test on Escherichia coli.
One may read the IC50 as the concentration that gives 50% inhibition. `CC1(C)C[C@H](O)C[C@@]2(C)OC(=O)C=C12` [Compound 3, loliolide]: the IC50 with HEKa cells was 3.1 ± 0.1 µg/mL (≈ 15.8 µM); in the test with PC-3 cells, 11.9 ± 1.31 µg/mL (≈ 60.6 µM); in the test with HT-29 cells [1] it was 8.9 ± 0.97 µg/mL (≈ 45.4 µM); in the test on HepG2 cells [2], 4.6 ± 0.51 µg/mL (≈ 23.4 µM). For the same molecule, the Inhibition zone in the test on Pseudomonas aeruginosa is 09 ± 1.20 mm; in the test with Staphylococcus aureus, 16 ± 1.90 mm; in the test with Proteus vulgaris, 10 ± 1.50 mm; in the test on Bacillus subtilis, 15 ± 1.70 mm; in the test on Escherichia coli, 10 ± 1.40 mm. In addition, in test [3], the “IC50 (DPPH free radical scavenging)” value came out at 55.9 µg/mL (≈ 285 µM).
Consider `COc1cccc2c1C(=O)c1c(O)c3c(c(O)c1C2=O)C[C@@](O)(C(=O)CO)C[C@@H]3O[C@H]1C[C@H](N)[C@H](O)[C@H](C)O1` [Doxorubicin], for which the IC50 with HEKa cells was 0.7 ± 0.04 µg/mL (≈ 1.29 µM); in the test with HT-29 cells [1] it was 1.7 ± 0.02 µg/mL (≈ 3.13 µM). Further, the “cell cycle arrest phase” value in the test with HT-29 cells [4] and in the test on HepG2 cells [5] was “arrested in G2 phase” each time.
Consider `C[C@@H]1[C@H](O)[C@@H](C)/C=C/C=C/C=C/C=C/C=C/C=C/C=C/[C@H](O[C@@H]2O[C@H](C)[C@@H](O)[C@H](N)[C@@H]2O)C[C@@H]2O[C@](O)(C[C@@H](O)C[C@@H](O)[C@H](O)CC[C@@H](O)C[C@@H](O)CC(=O)O[C@H]1C)C[C@H](O)[C@H]2C(=O)O` [amphotericin B], for which the “diameter of inhibition zone” value in the test on Aspergillus flavus turned out to be 33 ± 1.11 mm; with C. tropicalis, 25 ± 0.87 mm; in the test on Candida albicans, 29 ± 0.90 mm; with Aspergillus niger it was 41 ± 0.70 mm.
For the molecule `O=C1O[C@H]([C@@H](O)CO)C(O)=C1O` [vitamin C], the “IC50 (DPPH free radical scavenging)” value in test [3] is on record as 14.2 µg/mL (≈ 80.6 µM).

For the origin of these results see publication PMC10203771 (Saudi Pharmaceutical Journal : SPJ, 2023).
